From ChEMBL document CHEMBL3272012, “5-(Tetradecyloxy)-2-furancarboxylic acid and related hypolipidemic fatty acid-like alkyloxyarylcarboxylic acids” (J Med Chem, 1977)
Each block holds one compound with its values, some of them ahead of it.

What was measured:
[1] = tested on: Rattus norvegicus; test: Hypolipidemic activity in Wistar rat assessed as reduction in plasma triglyceride level at 415 umol/kg/day administered through diet for 4 days; format: functional; settings: 96 h
Procedure, shortened: (§1)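 Young male Wistar rats (initial weight 170-190 g), groups of six, fed compound mixed into Purina Lab Chow ad libitum for 4 or 10 days; daily dose calculated from food consumption and body weight. Bled by cardiac puncture; plasma cholesterol and triglycerides by automated procedures; percent reduction versus simultaneous untreated controls, Student's t test.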

[2] = tested on: Rattus norvegicus; test: Hypolipidemic activity in Wistar rat assessed as reduction in plasma cholesterol level at 415 umol/kg/day administered through diet for 4 days; format: functional; settings: 96 h
Procedure, shortened: (§2)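 Young male Wistar rats, 170-190 g at start, in groups of six, given compound mixed into Purina Lab Chow ad libitum for 4 or 10 days as stated. Daily dose was calculated from food consumption and body weight. Plasma was taken by cardiac puncture at the end and cholesterol measured by automated procedure. Results are % reduction versus a concurrent untreated control group, with Student's t test.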

[3] = tested on: Rattus norvegicus; test: Increase in liver weight in Wistar rat at 415 umol/kg/day administered through diet for 4 days; format: ADME, organism-based; settings: in vivo, po, 96 h
Procedure, shortened: (§3)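 Male Wistar rats (170-190 g initial), groups of six, dosed via diet ad libitum for 4 or 10 days, daily dose from food consumption. Liver wet weight measured, expressed as g/100 g final body weight, compared with untreated controls run simultaneously.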

[4] = tested on: Rattus norvegicus; test: Increase in cholesterol level in Wistar rat liver at 415 umol/kg/day administered through diet for 4 days; format: ADME, organism-based; settings: in vivo, po, 96 h
[5] = tested on: Rattus norvegicus; test: Hypolipidemic activity in Wistar rat assessed as reduction in plasma triglyceride level at 406 umol/kg/day administered through diet for 4 days; format: functional; settings: 96 h
[6] = tested on: Rattus norvegicus; test: Increase in cholesterol level in Wistar rat liver at 406 umol/kg/day administered through diet for 4 days; format: ADME, organism-based; settings: in vivo, po, 96 h
[7] = tested on: Rattus norvegicus; test: Increase in liver weight in Wistar rat at 406 umol/kg/day administered through diet for 4 days; format: ADME, organism-based; settings: in vivo, po, 96 h
[8] = tested on: Rattus norvegicus; test: Hypolipidemic activity in Wistar rat assessed as reduction in plasma cholesterol level at 406 umol/kg/day administered through diet for 4 days; format: functional; settings: 96 h; procedure, shortened: as §2
[9] = tested on: Rattus norvegicus; test: Increase in cholesterol level in Wistar rat liver at 571 umol/kg/day administered through diet for 10 days; format: ADME, organism-based; settings: in vivo, po, 240 h
[10] = tested on: Rattus norvegicus; test: Hypolipidemic activity in Wistar rat assessed as reduction in plasma triglyceride level at 571 umol/kg/day administered through diet for 10 days; format: functional; settings: 240 h
[11] = tested on: Rattus norvegicus; test: Increase in liver weight in Wistar rat at 571 umol/kg/day administered through diet for 10 days; format: ADME, organism-based; settings: in vivo, po, 240 h
[12] = tested on: Rattus norvegicus; test: Hypolipidemic activity in Wistar rat assessed as reduction in plasma cholesterol level at 571 umol/kg/day administered through diet for 10 days; format: functional; settings: 240 h; procedure, shortened: as §1
[13] = tested on: Rattus norvegicus; test: Hypolipidemic activity in Wistar rat assessed as reduction in plasma cholesterol level at 446 umol/kg/day administered through diet for 4 days; format: functional; settings: 96 h
Procedure, shortened: (§4)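 Young male Wistar rats, 170-190 g initial weight, groups of six, given compound mixed thoroughly into Purina Lab Chow ad libitum for 4 or 10 days as stated. Daily dose calculated from food consumption and body weight. Bled by cardiac puncture at end of treatment; plasma cholesterol measured by automated procedure. Expressed as percent reduction versus simultaneous untreated control group; Student's t test.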

[14] = tested on: Rattus norvegicus; test: Hypolipidemic activity in Wistar rat assessed as reduction in plasma triglyceride level at 446 umol/kg/day administered through diet for 4 days; format: functional; settings: 96 h
[15] = tested on: Rattus norvegicus; test: Increase in liver weight in Wistar rat at 446 umol/kg/day administered through diet for 4 days; format: ADME, organism-based; settings: in vivo, po, 96 h
[16] = tested on: Rattus norvegicus; test: Increase in cholesterol level in Wistar rat liver at 446 umol/kg/day administered through diet for 4 days; format: ADME, organism-based; settings: in vivo, po, 96 h
[17] = tested on: Rattus norvegicus; test: Hypolipidemic activity in Wistar rat assessed as reduction in plasma cholesterol level at 499 umol/kg/day administered through diet for 4 days; format: functional; settings: 96 h; procedure, shortened: as §4
[18] = tested on: Rattus norvegicus; test: Hypolipidemic activity in Wistar rat assessed as reduction in plasma triglyceride level at 499 umol/kg/day administered through diet for 4 days; format: functional; settings: 96 h; procedure, shortened: as §1
[19] = tested on: Rattus norvegicus; test: Increase in cholesterol level in Wistar rat liver at 499 umol/kg/day administered through diet for 4 days; format: ADME, organism-based; settings: in vivo, po, 96 h
[20] = tested on: Rattus norvegicus; test: Increase in liver weight in Wistar rat at 499 umol/kg/day administered through diet for 4 days; format: ADME, organism-based; settings: in vivo, po, 96 h; procedure, shortened: as §3
[21] = tested on: Rattus norvegicus; test: Increase in cholesterol level in Wistar rat liver at 472 umol/kg/day administered through diet for 4 days; format: ADME, organism-based; settings: in vivo, po, 96 h
[22] = tested on: Rattus norvegicus; test: Increase in liver weight in Wistar rat at 472 umol/kg/day administered through diet for 4 days; format: ADME, organism-based; settings: in vivo, po, 96 h
[23] = tested on: Rattus norvegicus; test: Hypolipidemic activity in Wistar rat assessed as reduction in plasma cholesterol level at 472 umol/kg/day administered through diet for 4 days; format: functional; settings: 96 h; procedure, shortened: as §4
[24] = tested on: Rattus norvegicus; test: Hypolipidemic activity in Wistar rat assessed as reduction in plasma triglyceride level at 472 umol/kg/day administered through diet for 4 days; format: functional; settings: 96 h
[25] = tested on: Rattus norvegicus; test: Hypolipidemic activity in Wistar rat assessed as reduction in plasma triglyceride level at 459 umol/kg/day administered through diet for 10 days; format: functional; settings: 240 h
[26] = tested on: Rattus norvegicus; test: Hypolipidemic activity in Wistar rat assessed as reduction in plasma cholesterol level at 459 umol/kg/day administered through diet for 10 days; format: functional; settings: 240 h; procedure, shortened: as §4
[27] = tested on: Rattus norvegicus; test: Increase in liver weight in Wistar rat at 459 umol/kg/day administered through diet for 10 days; format: ADME, organism-based; settings: in vivo, po, 240 h
[28] = tested on: Rattus norvegicus; test: Increase in cholesterol level in Wistar rat liver at 459 umol/kg/day administered through diet for 10 days; format: ADME, organism-based; settings: in vivo, po, 240 h
[29] = tested on: Rattus norvegicus; test: Hypolipidemic activity in Wistar rat assessed as reduction in plasma cholesterol level at 477 umol/kg/day administered through diet for 4 days; format: functional; settings: 96 h; procedure, shortened: as §4
[30] = tested on: Rattus norvegicus; test: Hypolipidemic activity in Wistar rat assessed as reduction in plasma triglyceride level at 477 umol/kg/day administered through diet for 4 days; format: functional; settings: 96 h
[31] = tested on: Rattus norvegicus; test: Increase in cholesterol level in Wistar rat liver at 477 umol/kg/day administered through diet for 4 days; format: ADME, organism-based; settings: in vivo, po, 96 h
[32] = tested on: Rattus norvegicus; test: Increase in liver weight in Wistar rat at 477 umol/kg/day administered through diet for 4 days; format: ADME, organism-based; settings: in vivo, po, 96 h
[33] = tested on: Rattus norvegicus; test: Increase in liver weight in Wistar rat at 425 umol/kg/day administered through diet for 10 days; format: ADME, organism-based; settings: in vivo, po, 240 h
[34] = tested on: Rattus norvegicus; test: Hypolipidemic activity in Wistar rat assessed as reduction in plasma cholesterol level at 425 umol/kg/day administered through diet for 10 days; format: functional; settings: 240 h; procedure, shortened: as §4
[35] = tested on: Rattus norvegicus; test: Hypolipidemic activity in Wistar rat assessed as reduction in plasma triglyceride level at 425 umol/kg/day administered through diet for 10 days; format: functional; settings: 240 h
[36] = tested on: Rattus norvegicus; test: Increase in cholesterol level in Wistar rat liver at 425 umol/kg/day administered through diet for 10 days; format: ADME, organism-based; settings: in vivo, po, 240 h

Compound: CCCCCCCCCCCCCCCc1ccc(C(=O)O)cc1
inhibition in vivo at 415 µmol/kg [1]: 58%
inhibition in vivo at 415 µmol/kg [2]: 27%
Activity [3]: 4%
Activity [4]: 13%

Compound: CCCCCCCCCCCCCc1ccc(C(=O)O)cc1
Activity [9]: 61%
inhibition in vivo at 571 µmol/kg [10]: 77%
Activity [11]: 25%
inhibition in vivo at 571 µmol/kg [12]: 54%

Compound: CCCCCCCCCCCCCCOc1ccc(C=O)cc1
inhibition in vivo at 499 µmol/kg [17]: 25%
inhibition in vivo at 499 µmol/kg [18]: 68%
Activity [19]: 12%
Activity [20]: 18%

Compound: CCCCCCCCCCCCCCCCCCCc1ccc(C(=O)O)cc1
Activity [33]: 10%
inhibition in vivo at 425 µmol/kg [34]: 8%
inhibition in vivo at 425 µmol/kg [35]: 2%
Activity [36]: 0%

The next lines start with results.

Activity [6]: 11%
Activity [7]: 17%
Compound: CCCCCCCCCCCCCCOc1ccc(COC(C)=O)cc1
inhibition in vivo at 406 µmol/kg [5]: 62%
inhibition in vivo at 406 µmol/kg [8]: 22%

Activity [15]: 4%
Activity [16]: 0%
Compound: CCCCCCCCCCCCCCOc1ccc(OCC(=O)OC)cc1
inhibition in vivo at 446 µmol/kg [13]: 10%
inhibition in vivo at 446 µmol/kg [14]: 0%

Activity [21]: 0%
Activity [22]: 8%
Compound: CCCCCCCCCCCCCCOc1ccc(CC(=O)OC)cc1
inhibition in vivo at 472 µmol/kg [23]: 0%
inhibition in vivo at 472 µmol/kg [24]: 23%

Activity [27]: 0%
Activity [28]: 0%
Compound: CCCCCCCCCCCCCCOc1ccc(C(N)=O)cc1
inhibition in vivo at 459 µmol/kg [25]: 0%
inhibition in vivo at 459 µmol/kg [26]: 3%

Activity [31]: 33%
Activity [32]: 17%
Compound: CCCCCCCCCCCCCCOc1ccc(CO)cc1
inhibition in vivo at 477 µmol/kg [29]: 35%
inhibition in vivo at 477 µmol/kg [30]: 41%
